In test [1] the test system is B16. The test is described as follows: Antitumor activity against B16 melanoma from B6 D2 F1 female mice(T/C) as median survival time of treated mice (T) over that of control mice (C) at a dose of 0.50 mg/kg/day (repeated ip injections, day 1-9). In kind it is functional, Mus musculus. Particulars: route intraperitoneal. The essentials: (§1)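 B16 melanoma homogenate (1 g tumor in 9 mL 0.9% saline), 0.5 mL implanted ip on day 0 in B6D2F1 female mice (C57BL/6 ♀ × DBA/2 ♂). Treatment ip once daily from day 1 to day 9. Toxicity scored as survivors on day 5. Median survival recorded and T/C computed as treated/control median survival, ≥125% significant.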

Test [2] deals with B16. The test is described as follows: Antitumor activity against B16 melanoma from B6 D2 F1 female mice evaluated as the number of survivors on day 5 at a dose of 0.25 mg/kg/day (repeated ip injections, day 1-9). Particulars: route intraperitoneal. The format is functional, Mus musculus. The essentials:
as §1

Test [3] has as its system B16. The test is described as follows: Antitumor activity against B16 melanoma from B6 D2 F1 female mice evaluated as the number of survivors on day 5 at a dose of 0.50 mg/kg/day. In kind it is functional, Mus musculus. In outline: (§2)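 B6D2F1 female mice (C57BL/6 ♀ × DBA/2 ♂) implanted ip on day 0 with 0.5 mL of B16 tumor suspension (1 g homogenized in 9 mL 0.9% saline). Dosing ip on days 1, 5 and 9. Day-5 survivors give toxicity. Median survival of treated vs control mice gives T/C%, with ≥125% significant.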

Test [4] relates to B16. The test is described as follows: Antitumor activity against B16 melanoma from B6 D2 F1 female mice evaluated as the number of survivors on day 5 at a dose of 0.50 mg/kg/day (repeated ip injections, day 1-9). The format is functional, Mus musculus. The note with it: route intraperitoneal. In outline:
as §1

In test [5] the test system is B16. The test is described as follows: Antitumor activity against B16 melanoma from B6 D2 F1 female mice as average weight change of animals between day 1 and day 5 after tumor implementation at a dose of 0.03 mg/kg/day (repeated ip injections, day 1-9). In kind it is functional, Mus musculus. Particulars: route intraperitoneal. In outline:
(§3)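 B6D2F1 female mice (C57BL/6 × DBA/2) were implanted ip on day 0 with 0.5 mL of B16 suspension (1 g tumor homogenized in 9 mL 0.9% saline). Ip treatment was given once daily, day 1 to day 9. Body weight was recorded on days 1 and 5 after implantation, and the mean change per group was reported.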

The subject of test [6] is B16. The test is described as follows: Antitumor activity against B16 melanoma from B6 D2 F1 female mice as average weight change of animals between day 1 and day 5 after tumor implementation at a dose of 0.06 mg/kg/day (repeated ip injections, day 1-9). The format is functional, Mus musculus. Particulars: route intraperitoneal. In outline:
as §3

Test [7] has as its system B16. The test is described as follows: Antitumor activity against B16 melanoma from B6 D2 F1 female mice as average weight change of animals between day 1 and day 5 after tumor implementation at a dose of 0.25 mg/kg/day (repeated ip injections, day 1-9). The format is functional, Mus musculus. Particulars: route intraperitoneal. In outline:
as §3

In test [8] the test system is B16. The test is described as follows: Antitumor activity against B16 melanoma from B6 D2 F1 female mice evaluated as average weight change of animals between day 1 and day 5 after tumor implementation at a dose of 0.06 mg/kg/day. In kind it is functional, Mus musculus. In outline: (§4)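 B16 melanoma in B6D2F1 female mice: 0.5 mL of tumor homogenate (1 g in 9 mL 0.9% saline) was given ip on day 0. Ip dosing was on days 1, 5 and 9. The readout was the average body weight change between day 1 and day 5 after tumor implantation.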

Test [9] deals with B16. The test is described as follows: Antitumor activity against B16 melanoma from B6 D2 F1 female mice evaluated as the number of survivors on day 5 at a dose of 0.03 mg/kg/day (repeated ip injections, day 1-9). In kind it is functional, Mus musculus. Particulars: route intraperitoneal. In outline:
as §1

Test [10] deals with B16. The test is described as follows: Antitumor activity against B16 melanoma from B6 D2 F1 female mice evaluated as average weight change of animals between day 1 and day 5 after tumor implementation at a dose of 0.25 mg/kg/day. In kind it is functional, Mus musculus. The essentials:
as §4

The test system of test [11] is B16. The test is described as follows: Antitumor activity against B16 melanoma from B6 D2 F1 female mice evaluated as average weight change of animals between day 1 and day 5 after tumor implementation at a dose of 1 mg/kg/day. In kind it is functional, Mus musculus. The essentials: as §4
The test system of test [12] is B16. The test is described as follows: Antitumor activity against B16 melanoma from B6 D2 F1 female mice as Median survival time of treated mice at a dose of 0.25 mg/kg/day (repeated ip injections, day 1-9). The format is functional, Mus musculus. Particulars: route intraperitoneal. In outline: as §1
For test [13], the system named is B16. The test is described as follows: Antitumor activity against B16 melanoma from B6 D2 F1 female mice evaluated as Median survival time of treated mice at a dose of 0.50 mg/kg/day. In kind it is functional, Mus musculus. The essentials: as §2
The subject of test [14] is L1210. The test is described as follows: Antitumor activity against L1210 Lymphoid Leukemia from CDF1 female mice evaluated as the number of survivors on day 5 at a dose of 0.50 mg/kg/day. In kind it is functional, Mus musculus. The essentials: (§5)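 L1210 leukemia, 10⁵ cells ip on day 0 into CDF1 female mice (BALB/c ♀ × DBA/2 ♂). Drug in 2% methanol given ip on days 1, 5 and 9, 10 mice per group. Survivors and body weight recorded on days 1 and 5, with toxicity as survivors on day 5. Deaths followed for 30 days. T/C = treated/control median survival time, significant at ≥125%.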

Test [15] has as its system L1210. The test is described as follows: Antitumor activity against L1210 Lymphoid Leukemia from CDF1 female mice (T/C) as median survival time of treated mice (T) over that of control mice (C) at a dose of 0.25 mg/kg/day. In kind it is functional, Mus musculus. In outline: as §5
Test [16] deals with L1210. The test is described as follows: Antitumor activity against L1210 Lymphoid Leukemia from CDF1 female mice evaluated as Median survival time of treated mice at a dose of 0.25 mg/kg/day. The format is functional, Mus musculus. The essentials:
as §5

In test [17] the test system is L1210. The test is described as follows: In vitro cytostatic activity determined on L1210 leukemia cells at 24 hours. The format is functional. Particulars: Mus musculus, L1210, 24 h; read-out: ID50 (the source's name). The essentials: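 Log-phase L1210 cells were seeded at 0.8 × 10⁵ cells/mL in RPMI 1640 with 20% heat-inactivated horse serum, 2 mmol/L L-glutamine, streptomycin and penicillin. Drugs in ethanol (0.5% final) were tested at several concentrations.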

The test system of test [18] is P388. The test is described as follows: Antitumor activity was evaluated from the median survival time of treated mice (T) over that of control mice (C) at a dose of 1 mg/kg/day. The format is functional, Mus musculus.
In test [19] the test system is P388. The test is described as follows: Antitumor activity against P388 Leukemia from CDF1 female mice evaluated as Median survival time of treated mice at a dose of 0.25 mg/kg/day. The format is functional, Mus musculus. In outline: (§6)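 CDF1 female mice (BALB/c × DBA/2) inoculated ip with 10⁶ P388 cells on day 0. Drug given ip in 2% methanol on days 1, 5 and 9. Ten mice per dose group, with a larger control group. Body weight and survival were recorded on days 1 and 5, with toxicity taken as survivors on day 5. Mortality was followed for 30 days to give median survival time.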

For test [20], the system named is P388. The test is described as follows: Antitumor activity against P388 Leukemia from CDF1 female mice evaluated as the number of survivors on day 5 at a dose of 0.06 mg/kg/day. The format is functional, Mus musculus. The essentials: as §6
For test [21], the system named is P388. The test is described as follows: Antitumor activity (T/C) was evaluated from the median survival time of treated mice (T) over that of control mice (C) at a dose of 0.03 mg/kg/day. In kind it is functional, Mus musculus. In outline: (§7)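 CDF1 female mice (BALB/c ♀ × DBA/2 ♂) given 10⁶ P388 cells ip on day 0. Drug in 2% methanol given ip on days 1, 5 and 9, 10 mice per group and more controls. Toxicity is survivors on day 5, with weight change between days 1 and 5. Mortality followed 30 days. T/C% is treated over control median survival (NCI method), significant at ≥125%.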

The subject of test [22] is P388. The test is described as follows: Antitumor activity (T/C) was evaluated from the median survival time of treated mice (T) over that of control mice (C) at a dose of 0.12 mg/kg/day. In kind it is functional, Mus musculus. In outline:
as §7

Test [23] has as its system P388. The test is described as follows: Antitumor activity (T/C) was evaluated from the median survival time of treated mice (T) over that of control mice (C) at a dose of 0.75 mg/kg/day. In kind it is functional, Mus musculus. The essentials: as §7

Values after ≈ are worked out from the molar mass of the structure shown.

On to `COc1ccc(C[C@H]2C(=O)O[C@H](C)[C@H](NC(=O)[C@@H](CC(C)C)N(C)C(=O)C3CCCN3C(=O)[C@@H](C)O)C(=O)NC(C(C)C)[C@H](O)CC(=O)O[C@@H](C(C)C)C(=O)[C@H](C)C(=O)N[C@@H](CC(C)C)C(=O)N3CCC[C@H]3C(=O)N2C)cc1` (stereo partly drawn) [NORDIDEMNIN], for which the T/C (usually the ratio of treated to control) with B16 [1] was 52%; in the test on L1210 [15], 111%; in the test on P388 [18], 180%; with P388 [21], 112%; in the test on P388 [22], 133%; in the test on P388 [23], 175%. Besides, the Toxicity in the test with B16 [2] amounted to 1; in the test with B16 [3], 1; with B16 [4] it was 1; in the test with B16 [9], 0.9; with L1210 [14], 1; in the test with P388 [20], 1. The Body weight change with B16 [5] is on record as -0.1 g; with B16 [6], -0.3 g; in the test on B16 [7], -2.1 g; in the test on B16 [8] it was 0 g; with B16 [10] it was 0 g; in the test on B16 [11], 0 g. Further, the “median survival time, days” value worked out at 29.8 in the test with B16 [12], 28 with B16 [13], 10.1 in the test on L1210 [16] and 15.7 with P388 [19]. For the same molecule, the IC50 with L1210 [17] was determined as 3.6 ng/mL (≈ 3.28 nM).
